For one data set, the system named is HepG2 cells. Kind of data set: Mammalian cell viability assay. The note with it: up to highest tested concentrations. Format: cell-based, human. The procedure, abridged:
(§1)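 Viability was read with Cell TiterGlo reagent, used according to the manufacturer's instructions, in 1536-well format with a plate-imager read-out. The same procedure was applied to human RBCs.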

The next data set deals with HEK293 cells. As to the kind of experiment: Mammalian cell viability assay. Format: cell-based, human. The note with it: up to highest tested concentrations. The procedure, abridged:
as §1

In data set [1] the test system is Plasmodium falciparum (cp250, Dd2, HB3, 7G8, GB4 lines). Kind of data set: SYBR Green DNA-staining parasite viability assay. Format: cell-based. In a few lines:
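Infected RBCs (0.3% parasitemia, 2.5% hematocrit final) in culture medium received pin-transferred test compound. Incubated 72 h at 37 °C in humidified 5% CO2. Lysis buffer was then added (20 mM Tris-HCl, 10 mM EDTA, 0.16% saponin, 1.6% Triton-X, 10× SYBR Green I), followed by overnight incubation at 22–24 °C in the dark. Fluorescence was read at 485/535 nm. Controls: artemisinin and mefloquine as positive, DMSO as negative.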

The next data set concerns Jurkat cells. The conditions noted are these: cited from earlier work.
The test system of data set [2] is P. falciparum plasmepsins (aspartyl protease activity of Pf extracts). As to the kind of experiment: Plasmepsin protease assay with P. falciparum extract and FRET peptide substrate. It is filed as biochemical, Plasmodium falciparum. The note with it: freshly prepared P. falciparum extracts.

In brackets after ≈: the same amount, converted by molar mass. Where a SMILES comes first, the peptide text is derived from it. [ ]: non-standard residue; d: D form. The star is where a group is joined. Sta = CC(C)C[C@H](N)[C@@H](O)CC(=O)O; Isovaleryl = CC(C)CC(=O)*

Consider `COCC(=O)N[C@@H](C(=O)N1NCCC[C@H]1C(=O)N[C@@H](Cc1ccccc1)[C@@H](O)[C@H](C)C(=O)N[C@@H]1CCN(C(N)=O)C1=O)[C@H](O)C(C)C` [25-epi-actinoramide A], for which, in the data set with HepG2 cells, the “toxicity to HepG2 cells (in words)” value is listed as “no toxicity”. In the data set with HEK293 cells, the “toxicity to HEK293 cells (in words)” value is “no toxicity”. Take `COCC(=O)N[C@@H](C(=O)N1NCCC[C@H]1C(=O)N[C@@H](Cc1ccccc1)[C@@H](O)[C@H](C)C(=O)NC1CNC(=O)NC1=O)[C@H](O)C(C)C` (stereo partly drawn) [Actinoramide F, actinoramide F]: the “antimalarial activity (in words)” value in data set [1] is given as “no antimalarial activity”.

With `COCC(=O)N[C@@H](C(=O)N1NCCC[C@H]1C(=O)N[C@@H](Cc1ccccc1)[C@@H](O)[C@H](C)C(=O)N[C@H]1CCN(C(N)=O)C1=O)[C@H](O)C(C)C` [actinoramide A], the “EC50 (cytotoxicity)” value in the data set on Jurkat cells is reported as “≈ 60 μg/mL”. In the data set with HepG2 cells, the “toxicity to HepG2 cells (in words)” value is given as “no toxicity”. The “toxicity to HEK293 cells (in words)” value in the data set with HEK293 cells is on record as “no toxicity”. With `COCC(=O)N[C@@H](C(=O)N1N=CCC[C@H]1C(=O)N[C@@H](Cc1ccccc1)[C@@H](O)[C@H](C)C(=O)N[C@H]1CCN(C(N)=O)C1=O)[C@H](O)C(C)C` [actinoramide D], in data set [1] (depending on the parasite strain), the “decrease in potency (vs actinoramide A)” value is 6–20 fold.

In the case of `COCC(=O)N[C@@H](C(=O)N1NCCC[C@H]1C(=O)N[C@@H](Cc1ccccc1)[C@@H](O)[C@H](C)C(=O)N[C@H]1CCC(=O)NC1=O)[C@H](O)C(C)C` [padanamide B, reference compound], the “EC50 (cytotoxicity)” value with Jurkat cells is ~20 µg/mL (≈ 30.9 µM). For `CC(C)CC(=O)N[C@H](C(=O)N[C@H](C(=O)N[C@@H](CC(C)C)[C@@H](O)CC(=O)N[C@@H](C)C(=O)N[C@@H](CC(C)C)[C@@H](O)CC(=O)O)C(C)C)C(C)C` [pepstatin] (Isovaleryl-VV[Sta]A[Sta]-OH), in data set [2], the “inhibition of aspartyl protease (plasmepsin) activity (in words)” value is “potently inhibited”.

The record behind these values is PMC4633019 (Journal of natural products, 2015).
